# Assay results taken from ChEMBL document CHEMBL3352197, “Design, synthesis, in silico and in vitro studies of novel 4-methylthiazole-5-carboxylic acid derivatives as potent anti-cancer agents” (Bioorg Med Chem Lett, 2014).
# How the values were obtained:
# MDA-MB-231 [1] = experiment: Cytotoxicity against human MDA-MB-231 cells assessed as cell viability at 100 ug/ml after 24 to 48 hrs by trypan blue exclusion assay (reference value: 86.21 +/- 1.80%); assay type: functional; details: read-out: Activity
# How it was run: (§1)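 MDA-MB-231 cells (DMEM, 10% FBS, 2 mM glutamine, 37 °C, 5% CO2) seeded at 2 x 10^5/well and grown 24 h. Compound in fresh medium with 0.1% DMSO (solvent control) for 24–48 h at 37 °C. Floating plus trypsinized adherent cells mixed 1:1 with 0.4% trypan blue and counted by haemocytometer. % viable = (total − dead)/total × 100. Mean SE, n = 3.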
# MDA-MB-231 [2] = experiment: Cytotoxicity against human MDA-MB-231 cells assessed as cell viability at 10 ug/ml after 24 to 48 hrs by trypan blue exclusion assay (reference value: 87.54 +/- 2.11%); assay type: functional; details: read-out: Activity; how it was run: as §1
# [3] = Lipophilicity, log P of the compound; assay type: physicochemical; details: octanol/water
# MDA-MB-231 [4] = experiment: Cytotoxicity against human MDA-MB-231 cells assessed as optical density after 24 hrs by MTT assay (Rvb =2.43 +/- 0.05 nm); assay type: functional
# How it was run: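 Exponentially growing MDA-MB-231 cells were resuspended in medium with 10% FBS, washed with PBS, and treated in fresh medium for 24 h. MTT (5 mg/mL stock in PBS) was then added for 4 h at 37 °C. Formazan was dissolved in DMSO and optical density read at 570 nm.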
logP [3],Compound,viability at 100 µg/mL (MDA-MB-231 [1]),viability at 10 µg/mL (MDA-MB-231 [2]),OD (MDA-MB-231 [4])
2.2,Cc1nc(-c2ccc(OCC(C)C)c(C#N)c2)sc1C(=O)NCc1ccccc1,63.5%,73.6%,1.89
2.9,Cc1nc(-c2ccc(OCC(C)C)c(C#N)c2)sc1C(=O)NCc1ccccc1F,43.2%,58.3%,1.27
2.86,Cc1nc(-c2ccc(OCC(C)C)c(C#N)c2)sc1C(=O)NCc1cccc(F)c1,54.3%,64.3%,1.44
2.86,Cc1nc(-c2ccc(OCC(C)C)c(C#N)c2)sc1C(=O)NCc1ccc(F)cc1,13.1%,21.8%,0.33
4.57,Cc1nc(-c2ccc(OCC(C)C)c(C#N)c2)sc1C(=O)Nc1ccccc1,50.7%,62.7%,1.31
2.7,Cc1nc(-c2ccc(OCC(C)C)c(C#N)c2)sc1C(=O)N1CCC(c2noc3cc(F)ccc23)CC1,56.3%,64.6%,1.65
1.63,COC(=O)c1sc(-c2ccc(OCC(C)C)c(C#N)c2)nc1C,67.6%,76.7%,2.27
1.59,Cc1nc(-c2ccc(OCC(C)C)c(C#N)c2)sc1C(=O)n1ccc(N)nc1=O,29.2%,40.9%,0.79
0.94,Cc1nc(-c2ccc(OCC(C)C)c(C#N)c2)sc1C(=O)n1cc(F)c(N)nc1=O,66.4%,74.6%,2.11
3.08,Cc1nc(-c2ccc(OCC(C)C)cc2)sc1C(=O)O,59.3%,71.2%,1.73
0,Cc1nc(-c2ccc(OCC(C)C)c(C#N)c2)sc1C(=O)OCC(C)C,36.2%,44.2%,1.16
–,Cc1ccc(-c2cc(C(F)(F)F)nn2-c2ccc(S(N)(=O)=O)cc2)cc1 [CELECOXIB],11.4%,17.3%,0.27
1.35,Cc1nc(-c2ccc(OCC(C)C)c(C#N)c2)sc1C(=O)O [FEBUXOSTAT],27.7%,38.3%,0.56
